Consider 1 compound from article PMC8063330 (Oncology Letters, 2021).

One test concerns c-myc in SNU-638 cells. Nature of the test: c-myc level by western blotting in SNU-638. The class given is cell-based. The conditions noted are these: 24 h. Put shortly: (§1)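 Cells grown in RPMI-1640 with 10% FBS and exposed to test compound. Lysates run on SDS-PAGE and immunoblotted for c-Myc with tubulin as loading reference. HRP secondaries, ECL detection.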
Background: In western blotting, separated proteins are transferred to a membrane and probed.

Another test deals with c-myc in MKN-45 cells. The test is described as follows: c-myc level by western blotting in MKN-45. The class given is cell-based. The settings on record: 24 h. Put shortly: as §1

SMILES strings stand for the structures.

On to `CCNC(=O)C[C@@H]1N=C(c2ccc(Cl)cc2)c2cc(OC)ccc2-n2c(C)nnc21` [I-BET-762], for which the c-myc level result in the test on c-myc in SNU-638 cells was “downregulated the c-myc level”; in the test with c-myc in MKN-45 cells, “did not downregulate the c-myc level”.
